Compound activity as filed in PubChem BioAssay.
bCat KO growth = primary screen for growth suppressors in beta-catenin knockout HCT116 cells (colon tumor, human); HCT116 beta-catenin knockout viability, CellTiter-Glo, 60 h; stronger effect = lower value; viability, % at 10 µM; 1.5% of 140,000 active; AID 818, 2007;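 active means viability at or under a set limit, the compound median less 4 SD, cut at about 6% in these data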
L major viab = Leishmania major promastigote growth inhibition, primary screen; Leishmania major promastigotes, resazurin fluorescence viability; inhibition, % at 10 µM; 9% of 200,000 active; AID 1063, 2008; in the data active means inhibition above about 50%;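 further: promastigotes grown with compound for 44 hours at 28 °C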
PMI act = activators of human PMI, primary screen, biochemical, fluorescence intensity, near-Km mannose 6-phosphate | purified human PMI, coupled resazurin fluorescence, 20 min; stronger effect = higher value; 1 = vehicle control, 0 substrate-free wells | 0.005% of 190,000 active | Mannose-6-phosphate isomerase (Homo sapiens), P34949 | AID 1214, 2008 | activation factor at 20 µM;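 active means activation factor of 2 or more at 20 µM, relative to plate controls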
Target sequence (P34949 whole entry, looked up): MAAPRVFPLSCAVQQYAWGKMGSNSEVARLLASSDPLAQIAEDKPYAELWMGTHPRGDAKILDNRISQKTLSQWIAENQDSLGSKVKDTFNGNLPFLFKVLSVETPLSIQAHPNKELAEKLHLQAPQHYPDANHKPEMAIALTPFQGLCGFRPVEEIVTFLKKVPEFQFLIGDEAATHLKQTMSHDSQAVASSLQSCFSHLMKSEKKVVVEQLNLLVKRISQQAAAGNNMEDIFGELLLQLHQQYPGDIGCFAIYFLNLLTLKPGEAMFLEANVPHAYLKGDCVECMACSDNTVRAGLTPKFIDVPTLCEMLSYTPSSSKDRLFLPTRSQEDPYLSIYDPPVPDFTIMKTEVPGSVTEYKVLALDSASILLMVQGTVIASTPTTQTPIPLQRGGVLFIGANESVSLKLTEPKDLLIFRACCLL
HCT116 PTEN-null = growth suppression of PTEN-null HCT116, primary screen, cell-based, CellTiter-Glo | AID 827, 2007 | HCT116 PTEN-null viability, 60 h; stronger effect = lower value | 1.2% of 140,000 active | viability, % at 10 µM;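 active means viability at or below a set limit, 4 SD under the median of all tested compounds, cut at about 3.7% in these data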;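 further: PTEN knockout HCT116 line with beta catenin targeted HCT116 as companion control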
PMI act satM6P = human PMI activators, high substrate, primary screen, biochemical, fluorescence intensity, near-saturating mannose 6-phosphate. Mannose-6-phosphate isomerase (Homo sapiens), P34949. coupled PMI enzyme assay, resazurin fluorescence, 20 min; stronger effect = higher value; 1 = untreated enzyme, 0 = substrate-free blank. activation factor at 20 µM. 0.34% of 190,000 active. AID 1216, 2008;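 active means activation factor of 2 or more at 20 µM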
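Material: human phosphomannose isomerase with PGI, G6PDH, diaphorase coupling enzymes; amount: PMI at 15 ng/mL final; also added: Mannose-6-phosphate 1.0 mM (near-saturating) plus 0.22 mM NADP+; incubation: enzyme reaction with compound 20 min at room temperature; signal: resorufin fluorescence (Ex 544/Em 590 nm) from resazurin via diaphorase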
Lmaj promast 1uM = Leishmania major promastigote growth inhibition, confirmation, 1 µM repeat of primary hits. shares compounds with L major viab. L. major promastigote growth, resazurin fluorescence, 48 h. inhibition, % at 1 µM. 13% of 1,100 active;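 active means inhibition above about 50% in both repeat tests, limit read from the data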
Numbers stand for hits; – = inactive; · = no result shown. Rows were chosen to be rich in hits. Some 9.6% of all compounds tested hit in one or more screens of this group.

SMILES	bCat KO growth	L major viab	PMI act	HCT116 PTEN-null	PMI act satM6P	Lmaj promast 1uM
O=C1C=C(N(CCO)Cc2ccccc2)c2ccccc2C1=O	·	96	–	·	–	–
COc1ccc(CSc2nnnn2-c2ccccc2)cc1	–	100	–	–	–	–
Cc1ccc(N2CCCn3c2nc2c3c(=O)n(CC(=O)OCc3ccccc3)c(=O)n2C)cc1C	·	·	–	·	–	·
Cc1ccc(O)c(C(=O)c2cc(C#N)c(=O)n(Cc3ccccc3)c2)c1	·	–	–	·	–	·
Cc1cc(C)cc(COn2ccnc2)c1	–	–	–	–	–	·
O=C(CN1CCC(n2nnc3cc(C(F)(F)F)ccc32)CC1)NCc1cccs1	–	79	–	–	–	–
O=c1ccsn1Cc1ccccc1	1.3	101	–	–	–	–
COc1cc(NC(=O)Cn2nnc(-c3ccncc3)n2)cc(OC)c1	–	90	–	–	–	–
Cc1ccc(CNC(=O)C(Cc2ccccc2)NS(=O)(=O)c2ccc(Br)s2)cc1 (stereo not given)	–	–	–	–	–	·
O=C(CCCNS(=O)(=O)c1cccc2nsnc12)NC1CCCCC1	–	–	–	–	–	·
Cc1cc(C=O)c2c(c1)C=CC1(Oc3ccccc3C(=O)N1C)O2 (stereo not given)	–	100	–	–	–	–
Cc1cc(C)c2c(c1)-c1cc(C)nn1C(c1ccc3c(c1)OCO3)N2 (stereo not given)	–	99	–	–	–	76
CCOC(=O)C1CCN(C(=S)Nc2ccc(CC)cc2)CC1	·	–	–	·	–	·
O=[N+]([O-])c1ccc2c(c1)C(N1CCOCC1)/C(=C/COc1ccc3ccccc3c1Br)O2 (stereo not given)	–	97	–	–	–	–
Cc1ccc(N2CC(C)Cn3c2nc2c3c(=O)n(CC(=O)OCc3ccccc3)c(=O)n2C)cc1C (stereo not given)	–	59	–	–	–	–
COc1ccc(CNCCSc2nnnn2C)cc1OC	–	–	–	–	–	·
OCCc1ccc(-c2ccc(Cl)cc2)o1	–	–	–	–	–	·
Cc1nnc(SCc2cccc([N+](=O)[O-])c2)[nH]c1=O	·	–	–	·	–	·
CC1=Nc2ccccc2N=C(NC(=O)CSc2nnnn2-c2ccccc2)C1c1ccccc1 (stereo not given)	–	99	–	–	–	–
COc1ccc(-c2cc3nc(C)cc(N4CC(C)CC(C)C4)n3n2)cc1 (stereo not given)	–	–	–	–	–	·
Cc1nn(-c2nc3ccccc3[nH]2)c(N)c1-c1ccc(Cl)cc1	–	65	–	–	–	74
C=C1C(=O)[C@@]23[C@H](O)C[C@@H]4C(C)(C)CC[C@H](O)[C@]4(C)[C@@H]2C[C@H](O)[C@@H]1[C@H]3O	–	–	–	–	–	·
ClC(Br)=C(n1cnc2ccccc21)n1cnc2ccccc21	–	100	–	–	–	–
CNC(=S)/N=C/NOCc1ccc(Cl)cc1Cl	·	58	–	·	–	–
N#CCSc1nnc(Cc2cccc3ccccc23)n1C1CCCCC1	–	–	–	–	–	·
Cc1ccc(-n2cc(CN3CCN(Cc4nccn4C)CC3)c(-c3ccc(F)cc3)n2)cc1	·	–	–	·	–	·
O=C1NCC(c2ccccc2)C1C(=O)N/N=C\c1ccc(-c2ccc(Cl)c(Cl)c2)o1 (stereo not given)	–	59	–	–	–	–
CC1(C)CC2(CC(C)(C)NC(=O)N2)NC(=O)N1	–	–	–	–	–	·
Cc1csc(/N=C/c2ccc([N+](=O)[O-])cc2)n1	–	52	–	–	–	–
O=C1c2ccccc2C(=O)C12Cc1ccccc1N1CCN(c3ccccc3)CC12 (stereo not given)	–	65	–	–	–	67
